Reference: ChEMBL document CHEMBL4311975, “Exploration of the antibiotic potentiating activity of indolglyoxylpolyamines” (Eur J Med Chem, 2019)
Values after ≈ are worked out from the molar mass of the structure shown.

Legend:
[1] = tested on: Staphylococcus intermedius; assay: Antibacterial activity against Staphylococcus intermedius 1051997 assessed as growth inhibition incubated for 18 hrs by broth dilution method; format: functional; conditions: Staphylococcus intermedius, 1051997, 18 h
How it was run: (§1)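 Broth microdilution following CA-SFM recommendations. Inoculum was 10^5 CFU in Mueller-Hinton broth with two-fold serial drug dilutions. Plates were incubated 18 h at 37 °C. MIC was the lowest concentration giving complete inhibition of visible growth. Values are means, n = 3.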

Staphylococcus aureus = assay: Antibacterial activity against Staphylococcus aureus ATCC 25923 assessed as growth inhibition incubated for 18 hrs by broth dilution method; format: functional; conditions: ATCC 25923, 18 h; how it was run: as §1
[2] = Hemolytic activity against Sprague-Dawley rat RBC assessed as release of hemoglobin at 50 uM incubated for 1 hr relative to control; format: ADME, cell-based, Erythrocyte; conditions: red blood cells (erythrocytes), read-out: Activity
How it was run: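 Fresh Sprague-Dawley rat erythrocytes were washed in saline and resuspended at 2% v/v. Cells were incubated with compound in DMSO/PBS for 1 h at 37 °C, then centrifuged at 200 g, and supernatant absorbance read at 540 nm. Results were normalised to DMSO/PBS (0%) and 0.1% Triton X-100 (100%). Single-point testing used 50 μM; HC50 came from 10-point curves. Means of three experiments.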

Cryptococcus neoformans = assay: Antifungal activity against Cryptococcus neoformans ATCC 208821 assessed as growth inhibition incubated for 36 hrs by resazurin dye based assay; format: functional; conditions: ATCC 208821, 36 h
How it was run: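 Cryptococcus was grown 3 days on YPD agar at 30 °C, suspended, and diluted in YNB broth to 2.5×10^3 CFU/mL. Cells were exposed to 0.008–32 μg/mL compound (final), in duplicate, for 36 h at 35 °C without shaking. Resazurin (0.006% final) was added for a further 3 h. MIC was read from absorbance at OD570–600. Means, n = 2.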

Escherichia coli = assay: Antibacterial activity against Escherichia coli ATCC 25922 assessed as growth inhibition incubated for 18 hrs by broth dilution method; format: functional; how it was run: as §1
Acinetobacter baumannii = assay: Antibacterial activity against Acinetobacter baumannii ATCC 19606 assessed as growth inhibition incubated for 18 hrs by resazurin dye based assay; format: functional; conditions: ATCC 19606 = CIP 70.34 = JCM 6841, 18 h
How it was run: (§2)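 Overnight cultures were diluted 40-fold in MHB and grown 1.5–2 h at 37 °C to mid-log phase. Cells were added at 5×10^5 CFU/mL final to two-fold compound dilutions (0.008–32 μg/mL final), in duplicate, for 18 h at 37 °C. Resazurin (0.001% final) was added for 2 h and MIC read by eye. Means, n = 2.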

Pseudomonas aeruginosa [3] = assay: Antibacterial activity against Pseudomonas aeruginosa ATCC 27853 assessed as growth inhibition incubated for 18 hrs by broth dilution method; format: functional; how it was run: as §1
[4] = Cytotoxicity against human HEK293 cells measured after 20 hrs by resazurin dye based fluorescence assay; format: cell-based
How it was run: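 HEK293 cells, 5,000/well in DMEM with 10% FBS, were exposed to compound for 20 h at 37 °C, 5% CO2. Resazurin (100 μM final) was added for 3 h, then fluorescence read at ex 560/em 590. Signal was normalised to tamoxifen (74 μg/mL, 0%) and untreated growth (100%), and CC50 came from dose-response fitting. Top dose 32 μg/mL. Means, n = 2.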

Klebsiella pneumoniae = assay: Antibacterial activity against Klebsiella pneumoniae ATCC 700603 assessed as growth inhibition incubated for 18 hrs by resazurin dye based assay; format: functional; how it was run: as §2
Pseudomonas aeruginosa [5] = assay: Potentiation of doxycycline-induced antibacterial activity against Pseudomonas aeruginosa ATCC 27853 assessed as concentration required to restore 2 ug/ml doxycycline activity measured after 18 hrs; format: functional
How it was run: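 Inoculum was 5×10^5 CFU in MHB with two-fold serial dilutions of adjuvant plus fixed doxycycline at 2 μg/mL. […] Repeated independently in triplicate.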

L6 = assay: Cytotoxicity against rat L6 cells measured after 72 hrs by alamar blue assay; format: cell-based; conditions: L6, 72 h
How it was run: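 Rat L6 myoblasts, 4×10^4/well in RPMI 1640 with L-glutamine and 10% FBS, received seven 3-fold dilutions (90 to 0.123 μg/mL) for 72 h. Alamar Blue was added for 2 h and fluorescence read at ex 536/em 588 nm. Podophyllotoxin served as reference. Means, n = 2.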

Candida albicans = assay: Antifungal activity against Candida albicans ATCC 90028 assessed as growth inhibition incubated for 36 hrs by resazurin dye based assay; format: functional; conditions: ATCC 90028, 36 h
How it was run: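 Yeast was grown 3 days on YPD agar at 30 °C. Colonies were suspended and diluted in YNB broth to 2.5×10^3 CFU/mL, then added to two-fold compound dilutions (0.008–32 μg/mL final), in duplicate. Plates stood 36 h at 35 °C without shaking. Means, n = 2.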

[6] = Klebsiella pneumoniae, 700603, 18 h

Compound	MIC [1]	MIC (Staphylococcus aureus)	hemolysis at 1 h, 50 µM [2]	MIC (Cryptococcus neoformans)	MIC (Escherichia coli; ATCC 25922, 18 h)	MIC (Acinetobacter baumannii)	MIC (Pseudomonas aeruginosa [3]; ATCC 27853, 18 h)	CC50 at 20 h [4]	MIC (Klebsiella pneumoniae; [6])	Activity (Pseudomonas aeruginosa [5])	IC50 (L6)	MIC (Candida albicans)	MIC (Escherichia coli)	MIC (Pseudomonas aeruginosa [3])	MIC (Klebsiella pneumoniae)
Cc1cccc2c(C(=O)C(=O)NCCCNCCCCNCCCNC(=O)C(=O)c3c[nH]c4c(C)cccc34)c[nH]c12.O=C(O)C(F)(F)F.O=C(O)C(F)(F)F	12.5 µM	25 µM	0.1%	10 µM	> 200 µM	> 40 µM	> 200 µM	> 40 µM	> 40 µM	6.25 µM	59.6 µM	> 40 µM	–	–	–
O=C(NCCCNCCCCNCCCNC(=O)C(=O)c1c[nH]c2ccccc12)C(=O)c1c[nH]c2ccccc12	> 100 µM	> 100 µM	0%	10.3 µM	> 100 µM	> 41.4 µM	> 100 µM	> 41.5 µM	> 41.4 µM	>50 µM	60 µM	> 41.4 µM	–	–	–
O=C(NCCCNCCCCNCCCNC(=O)C(=O)c1c[nH]c2c(Cl)cccc12)C(=O)c1c[nH]c2c(Cl)cccc12.O=C(O)C(F)(F)F.O=C(O)C(F)(F)F	–	50 µM	1.1%	19.1 µM	200 µM	> 38.1 µM	200 µM	31.6 µM	> 38.1 µM	25 µM	7.47 µM	> 38.1 µM	–	–	–
O=C(NCCCNCCCCNCCCNC(=O)C(=O)c1c[nH]c2cccc(F)c12)C(=O)c1c[nH]c2cccc(F)c12	35 µM (≈ 20.3 µg/mL)	> 70 µM	0.3%	> 55.1 µM	100 µM (≈ 58.1 µg/mL)	> 55.1 µM	140 µM (≈ 81.3 µg/mL)	> 55 µM	> 55.1 µM	35 µM	167 µM	> 55.1 µM	–	–	–
O=C(NCCCNCCCCNCCCNC(=O)C(=O)c1c[nH]c2ccc(Cl)cc12)C(=O)c1c[nH]c2ccc(Cl)cc12.O=C(O)C(F)(F)F.O=C(O)C(F)(F)F	–	> 200 µM	0%	> 38 µM	> 200 µM	> 38 µM	> 100 µM	4.73 µM	> 38 µM	14.9 µM	19.8 µM	38 µM	–	–	–
COC(=O)c1ccc2c(C(=O)C(=O)NCCCNCCCCNCCCNC(=O)C(=O)c3c[nH]c4cc(C(=O)OC)ccc34)c[nH]c2c1.O=C(O)C(F)(F)F.O=C(O)C(F)(F)F	12.5 µM	> 200 µM	0.6%	9 µM	> 200 µM	> 36 µM	> 200 µM	> 36 µM	> 36 µM	25 µM	63.6 µM	> 36 µM	–	–	–
COC(=O)c1cccc2c(C(=O)C(=O)NCCCNCCCCNCCCNC(=O)C(=O)c3c[nH]c4c(C(=O)OC)cccc34)c[nH]c12.O=C(O)C(F)(F)F.O=C(O)C(F)(F)F	> 200 µM	25 µM	15%	9 µM	200 µM	> 36 µM	200 µM	3.78 µM	> 36 µM	6.25 µM	34.4 µM	> 36 µM	–	–	–
O=C(NCCCNCCCCNCCCNC(=O)C(=O)c1c[nH]c2cc(F)ccc12)C(=O)c1c[nH]c2cc(F)ccc12.O=C(O)C(F)(F)F.O=C(O)C(F)(F)F	> 200 µM	100 µM	0.3%	19.8 µM	> 200 µM	> 39.6 µM	> 200 µM	12.5 µM	> 39.6 µM	25 µM	69.1 µM	> 39.6 µM	–	–	–
N#Cc1ccc2[nH]cc(C(=O)C(=O)NCCCNCCCCNCCCNC(=O)C(=O)c3c[nH]c4ccc(C#N)cc34)c2c1.O=C(O)C(F)(F)F.O=C(O)C(F)(F)F	> 200 µM	100 µM	0%	38.9 µM	> 200 µM	> 38.9 µM	> 200 µM	> 38.9 µM	> 38.9 µM	50 µM	37.1 µM	> 38.9 µM	–	–	–
OC(Cn1cncn1)(Cn1cncn1)c1ccc(F)cc1F [FLUCONAZOLE]	–	–	–	8 µg/mL	–	–	–	–	–	–	–	0.125 µg/mL	–	–	–
COc1ccc2[nH]cc(C(=O)C(=O)NCCCNCCCCNCCCNC(=O)C(=O)c3c[nH]c4ccc(OC)cc34)c2c1	50 µM (≈ 30.2 µg/mL)	100 µM (≈ 60.5 µg/mL)	0%	19.2 µM	> 200 µM	> 38.4 µM	> 200 µM	> 38.4 µM	> 38.4 µM	12.5 µM	56 µM	> 38.4 µM	–	–	–
CN[C@@H]1[C@H](O[C@H]2[C@H](O[C@H]3[C@H](O)[C@@H](O)[C@H](N=C(N)N)[C@@H](O)[C@@H]3N=C(N)N)O[C@@H](C)[C@]2(O)C=O)O[C@@H](CO)[C@H](O)[C@H]1O [STREPTOMYCIN]	10.7 µM (≈ 6.22 µg/mL)	21.5 µM (≈ 12.5 µg/mL)	–	–	21.5 µM (≈ 12.5 µg/mL)	–	21.5 µM (≈ 12.5 µg/mL)	–	–	–	–	–	–	–	–
COLISTIN	–	–	–	–	–	–	–	–	–	–	–	–	2 µM	1 µM	0.25 µg/mL
COc1cc([C@@H]2c3cc4c(cc3[C@H](O)[C@H]3COC(=O)[C@H]23)OCO4)cc(OC)c1OC [PODOFILOX]	–	–	–	–	–	–	–	–	–	–	0.018 µM	–	–	–	–
